The values that follow come from ChEMBL document CHEMBL4043222, “Pyrrolizines: Design, synthesis, anticancer evaluation and investigation of the potential mechanism of action” (Bioorg Med Chem, 2017).

SMILES strings stand for the structures. pIC50: −log10 of the molar value. The source made the active and inactive calls. The rule behind the calls is not given here.

The test system of test [1] is MCF7. The experiment in a line: Growth inhibition of human MCF7 cells by MTT assay. The class given is functional, cell-based. The method in brief: (§1)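 MTT viability. Cells seeded for 24 h, then exposed to compound for 48 h in DMEM/F-12 or DMEM with 5% FBS. Vehicle controls received matching DMSO. MTT added at 0.5 mg/mL for 3 h at 37 °C. Formazan dissolved in DMSO and absorbance read at 570 nm.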
(In general: Tetrazolium dyes change colour on reduction, which living cells bring about.)

Test [2] has as its system A549. Description: Growth inhibition of human A549 cells by MTT assay. In kind it is functional, cell-based. The essentials: as §1
For a further test, the system named is Hep 3B2. The experiment in a line: Growth inhibition of human Hep3B cells by MTT assay. In kind it is functional, cell-based. The method in brief: as §1
Test [3] concerns the target T1, Prostaglandin G/H synthase 1 (Ovis aries, UniProt P05979).
T1 sequence (P05979 whole entry): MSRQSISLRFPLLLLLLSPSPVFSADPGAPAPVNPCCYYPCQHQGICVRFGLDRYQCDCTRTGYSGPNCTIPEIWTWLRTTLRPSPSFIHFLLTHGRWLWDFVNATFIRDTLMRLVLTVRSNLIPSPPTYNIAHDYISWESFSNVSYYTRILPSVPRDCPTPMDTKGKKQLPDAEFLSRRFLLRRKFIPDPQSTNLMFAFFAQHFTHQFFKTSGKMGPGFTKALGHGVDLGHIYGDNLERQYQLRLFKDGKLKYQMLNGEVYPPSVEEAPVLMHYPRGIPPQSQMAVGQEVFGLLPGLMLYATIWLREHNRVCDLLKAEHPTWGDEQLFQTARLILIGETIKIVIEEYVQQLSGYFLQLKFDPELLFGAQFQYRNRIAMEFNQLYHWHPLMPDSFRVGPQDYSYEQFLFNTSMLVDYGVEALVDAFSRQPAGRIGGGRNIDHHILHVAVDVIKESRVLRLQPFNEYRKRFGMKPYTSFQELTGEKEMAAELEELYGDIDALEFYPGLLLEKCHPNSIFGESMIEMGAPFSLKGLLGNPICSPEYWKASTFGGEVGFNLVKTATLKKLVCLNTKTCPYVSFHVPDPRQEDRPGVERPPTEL
Description: Inhibition of ovine COX1 assessed as reduction in PGH2 formation by measuring PGF2alpha by colorimetric assay. The essentials: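 Colorimetric COX inhibitor screening kit run per the manufacturer, using ovine COX-1. IC50 calculated from three determinations.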

Test [4] deals with Activin receptor type-1-like (Homo sapiens) (UniProt P37023). The experiment in a line: Inhibition of ALK1 (unknown origin) at 10 uM using [33P]-ATP after 20 to 40 mins by scintillation counting method.
Sequence of Activin receptor type-1-like (Homo sapiens) (P37023 whole entry): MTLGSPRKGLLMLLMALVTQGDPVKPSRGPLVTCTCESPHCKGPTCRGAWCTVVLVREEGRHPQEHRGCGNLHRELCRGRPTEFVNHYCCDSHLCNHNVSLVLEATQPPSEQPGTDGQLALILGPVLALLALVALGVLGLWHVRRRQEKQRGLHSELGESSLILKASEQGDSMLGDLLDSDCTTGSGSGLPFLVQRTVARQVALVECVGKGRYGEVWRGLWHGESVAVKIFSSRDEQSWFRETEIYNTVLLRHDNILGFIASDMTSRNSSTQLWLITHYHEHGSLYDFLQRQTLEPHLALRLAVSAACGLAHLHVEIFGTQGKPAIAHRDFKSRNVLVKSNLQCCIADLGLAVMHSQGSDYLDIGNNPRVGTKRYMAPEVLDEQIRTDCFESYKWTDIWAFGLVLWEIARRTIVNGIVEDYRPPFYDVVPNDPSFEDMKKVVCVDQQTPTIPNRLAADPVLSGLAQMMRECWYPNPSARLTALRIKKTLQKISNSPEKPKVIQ
Test [5] concerns the target AMP-activated protein kinase (AMPK) alpha-1/beta-1/gamma-1 (Homo sapiens) (UniProt P54619+Q9Y478+Q13131). Description: Inhibition of AMPK alpha1/beta1/gamma1 (unknown origin) at 10 uM using [33P]-ATP after 20 to 40 mins by scintillation counting method. In kind it is protein-complex assay.
For test [6], the target named is Mitogen-activated protein kinase kinase kinase 5 (Homo sapiens) (UniProt Q99683). The experiment in a line: Inhibition of ASK1 (unknown origin) at 10 uM using [33P]-ATP after 20 to 40 mins by scintillation counting method.
Test [7] has as its target Tyrosine-protein kinase Blk (Homo sapiens) (UniProt P51451). The experiment in a line: Inhibition of BLK (unknown origin) at 10 uM using [33P]-ATP after 20 to 40 mins by scintillation counting method.
Test [8] concerns the target Casein kinase I isoform alpha (Homo sapiens) (UniProt P48729). The experiment in a line: Inhibition of CK1alpha1 (unknown origin) at 10 uM using [33P]-ATP after 20 to 40 mins by scintillation counting method.
Test [9] addresses Dual specificity tyrosine-phosphorylation-regulated kinase 3 (Homo sapiens) (UniProt O43781). Description: Inhibition of DYRK3 (unknown origin) at 10 uM using [33P]-ATP after 20 to 40 mins by scintillation counting method.
Test [10] deals with Ephrin type-A receptor 1 (Homo sapiens) (UniProt P21709). Description: Inhibition of EPHA1 (unknown origin) at 10 uM using [33P]-ATP after 20 to 40 mins by scintillation counting method.
Test [11] concerns the target Vascular endothelial growth factor receptor 1 (Homo sapiens) (UniProt P17948). The experiment in a line: Inhibition of FLT1 (unknown origin) at 10 uM using [33P]-ATP after 20 to 40 mins by scintillation counting method.
Test [12] deals with Rhodopsin kinase GRK1 (Homo sapiens) (UniProt Q15835). The experiment in a line: Inhibition of GRK1 (unknown origin) at 10 uM using [33P]-ATP after 20 to 40 mins by scintillation counting method.
Test [13] concerns the target Glycogen synthase kinase-3 alpha (Homo sapiens) (UniProt P49840). The experiment in a line: Inhibition of GSK3alpha (unknown origin) at 10 uM using [33P]-ATP after 20 to 40 mins by scintillation counting method.
The target of test [14] is Ribosomal protein S6 kinase alpha-5 (Homo sapiens) (UniProt O75582). Description: Inhibition of MSK1 (unknown origin) at 10 uM using [33P]-ATP after 20 to 40 mins by scintillation counting method.
Sequence of Ribosomal protein S6 kinase alpha-5 (Homo sapiens) (O75582 whole entry, looked up): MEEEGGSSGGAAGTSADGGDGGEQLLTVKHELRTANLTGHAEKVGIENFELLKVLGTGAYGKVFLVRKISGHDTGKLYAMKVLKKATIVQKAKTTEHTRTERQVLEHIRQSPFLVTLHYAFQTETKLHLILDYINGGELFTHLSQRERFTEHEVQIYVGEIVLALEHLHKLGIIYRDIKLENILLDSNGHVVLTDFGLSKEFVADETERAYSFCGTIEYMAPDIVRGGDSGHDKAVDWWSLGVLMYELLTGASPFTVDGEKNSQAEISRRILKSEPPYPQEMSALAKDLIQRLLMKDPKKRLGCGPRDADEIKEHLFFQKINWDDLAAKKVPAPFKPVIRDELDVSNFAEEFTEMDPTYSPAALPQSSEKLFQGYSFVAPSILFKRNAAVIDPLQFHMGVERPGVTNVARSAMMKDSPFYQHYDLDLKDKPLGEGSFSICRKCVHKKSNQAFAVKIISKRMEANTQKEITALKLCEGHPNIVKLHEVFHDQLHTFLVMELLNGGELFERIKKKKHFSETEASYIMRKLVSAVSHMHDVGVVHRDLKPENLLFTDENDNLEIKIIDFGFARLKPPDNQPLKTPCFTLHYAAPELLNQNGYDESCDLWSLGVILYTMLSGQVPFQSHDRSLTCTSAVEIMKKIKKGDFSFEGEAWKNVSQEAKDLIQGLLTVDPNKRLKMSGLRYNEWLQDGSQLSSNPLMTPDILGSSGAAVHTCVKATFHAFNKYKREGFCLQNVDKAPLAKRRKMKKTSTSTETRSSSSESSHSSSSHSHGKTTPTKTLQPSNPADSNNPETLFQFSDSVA
Test [15] deals with 3-phosphoinositide-dependent protein kinase 1 (Homo sapiens) (UniProt O15530). Description: Inhibition of PDK1 (unknown origin) at 10 uM using [33P]-ATP after 20 to 40 mins by scintillation counting method.
In test [16] the target is cGMP-dependent protein kinase 1 (Homo sapiens) (UniProt Q13976). The experiment in a line: Inhibition of PRKG1 (unknown origin) at 10 uM using [33P]-ATP after 20 to 40 mins by scintillation counting method.
Sequence of cGMP-dependent protein kinase 1 (Homo sapiens) (Q13976 whole entry): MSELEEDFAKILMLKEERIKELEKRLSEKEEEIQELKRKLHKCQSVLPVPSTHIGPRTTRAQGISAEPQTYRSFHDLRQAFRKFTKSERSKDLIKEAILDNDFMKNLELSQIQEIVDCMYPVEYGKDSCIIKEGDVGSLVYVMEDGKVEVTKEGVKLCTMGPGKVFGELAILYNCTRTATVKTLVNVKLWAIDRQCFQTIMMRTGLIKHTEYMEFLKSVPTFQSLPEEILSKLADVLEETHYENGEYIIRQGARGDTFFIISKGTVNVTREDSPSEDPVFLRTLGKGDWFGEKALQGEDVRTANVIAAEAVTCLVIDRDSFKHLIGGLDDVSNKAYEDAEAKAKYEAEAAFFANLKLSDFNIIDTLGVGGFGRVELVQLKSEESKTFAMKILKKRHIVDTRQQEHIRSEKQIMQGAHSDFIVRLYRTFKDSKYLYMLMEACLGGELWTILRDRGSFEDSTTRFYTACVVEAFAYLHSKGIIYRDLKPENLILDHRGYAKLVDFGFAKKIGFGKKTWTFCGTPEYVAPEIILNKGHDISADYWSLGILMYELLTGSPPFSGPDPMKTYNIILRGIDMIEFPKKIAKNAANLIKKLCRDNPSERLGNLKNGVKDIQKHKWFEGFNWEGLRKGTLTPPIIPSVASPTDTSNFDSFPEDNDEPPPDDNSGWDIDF
For test [17], the target named is Serine/threonine-protein kinase Sgk1 (Homo sapiens) (UniProt O00141). The experiment in a line: Inhibition of SGK1 (unknown origin) at 10 uM using [33P]-ATP after 20 to 40 mins by scintillation counting method.
Sequence of Serine/threonine-protein kinase Sgk1 (Homo sapiens) (O00141 whole entry): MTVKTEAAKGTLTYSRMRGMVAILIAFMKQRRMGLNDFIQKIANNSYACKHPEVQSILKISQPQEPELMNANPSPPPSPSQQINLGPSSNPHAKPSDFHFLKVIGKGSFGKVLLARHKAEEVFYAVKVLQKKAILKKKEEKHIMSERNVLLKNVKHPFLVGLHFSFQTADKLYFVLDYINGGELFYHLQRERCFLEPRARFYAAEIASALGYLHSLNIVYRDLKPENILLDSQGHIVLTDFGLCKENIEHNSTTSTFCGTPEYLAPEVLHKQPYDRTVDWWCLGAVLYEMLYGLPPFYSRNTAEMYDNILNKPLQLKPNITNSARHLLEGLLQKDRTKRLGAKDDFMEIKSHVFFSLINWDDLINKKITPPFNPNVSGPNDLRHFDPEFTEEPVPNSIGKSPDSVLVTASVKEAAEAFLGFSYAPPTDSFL
For a further test, the system named is PC-3. Description: Anticancer activity against human PC3 cells. The class given is functional, cell-based.
For test [18], the system named is MCF7. The experiment in a line: Anticancer activity against human MCF7 cells. In kind it is functional, cell-based.
Test [19] has as its system A549. The experiment in a line: Induction of apoptosis in human A549 cells assessed as caspe-3/7 activation at 5 to 20 uM incubated for 24 hrs by Caspase-Glo 3/7 luminescence assay. In kind it is functional, cell-based. The method in brief:
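A549 cells plated at 1 x 10^4 per well and allowed 24 h to settle. Medium removed, then compounds added for 24 h at 5, 10 and 20 μM. Vehicle controls received equivalent DMSO. Caspase-3/7 activity read by Caspase-Glo 3/7 luminescence (RLU). Mean ± S.D. (n = 5), experiment done 3 times. Compared with vehicle by one-way ANOVA with Dunnett's test.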

Sequence of Casein kinase I isoform alpha (Homo sapiens) (P48729 2-337 limits assumed): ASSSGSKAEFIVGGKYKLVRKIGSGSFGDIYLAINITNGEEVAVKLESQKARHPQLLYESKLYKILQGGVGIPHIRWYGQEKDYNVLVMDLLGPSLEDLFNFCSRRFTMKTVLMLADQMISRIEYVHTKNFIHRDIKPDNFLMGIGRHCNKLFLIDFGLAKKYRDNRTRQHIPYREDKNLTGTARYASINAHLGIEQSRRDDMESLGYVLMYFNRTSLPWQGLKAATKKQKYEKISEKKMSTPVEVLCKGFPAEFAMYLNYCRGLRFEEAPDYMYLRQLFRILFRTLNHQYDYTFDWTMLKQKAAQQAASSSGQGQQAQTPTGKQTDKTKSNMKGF
Sequence of Tyrosine-protein kinase Blk (Homo sapiens) (P51451 2-505 limits assumed): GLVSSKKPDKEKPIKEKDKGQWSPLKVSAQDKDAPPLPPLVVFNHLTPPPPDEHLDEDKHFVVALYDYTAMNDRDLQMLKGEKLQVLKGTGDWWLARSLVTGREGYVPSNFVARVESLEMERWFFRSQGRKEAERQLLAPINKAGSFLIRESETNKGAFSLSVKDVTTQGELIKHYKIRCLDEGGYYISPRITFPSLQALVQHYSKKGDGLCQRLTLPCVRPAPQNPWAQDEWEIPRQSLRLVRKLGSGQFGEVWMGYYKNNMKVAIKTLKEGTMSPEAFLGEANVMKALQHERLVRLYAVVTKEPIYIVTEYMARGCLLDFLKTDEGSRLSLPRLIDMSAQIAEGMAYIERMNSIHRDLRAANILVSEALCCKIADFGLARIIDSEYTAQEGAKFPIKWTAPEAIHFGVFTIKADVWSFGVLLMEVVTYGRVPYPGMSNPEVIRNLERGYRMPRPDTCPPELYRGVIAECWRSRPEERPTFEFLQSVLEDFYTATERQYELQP
Sequence of AMP-activated protein kinase (AMPK) alpha-1/beta-1/gamma-1 (Homo sapiens) (P54619 whole entry): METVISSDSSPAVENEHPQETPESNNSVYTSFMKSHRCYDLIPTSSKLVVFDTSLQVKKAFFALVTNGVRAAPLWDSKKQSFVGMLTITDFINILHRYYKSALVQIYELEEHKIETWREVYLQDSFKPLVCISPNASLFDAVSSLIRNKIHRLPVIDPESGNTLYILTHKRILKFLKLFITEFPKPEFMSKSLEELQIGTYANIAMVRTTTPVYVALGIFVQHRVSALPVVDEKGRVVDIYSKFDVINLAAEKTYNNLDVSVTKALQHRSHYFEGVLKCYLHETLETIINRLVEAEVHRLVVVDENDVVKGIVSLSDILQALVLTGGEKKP
Sequence of AMP-activated protein kinase (AMPK) alpha-1/beta-1/gamma-1 (Homo sapiens) (Q13131 whole entry partner): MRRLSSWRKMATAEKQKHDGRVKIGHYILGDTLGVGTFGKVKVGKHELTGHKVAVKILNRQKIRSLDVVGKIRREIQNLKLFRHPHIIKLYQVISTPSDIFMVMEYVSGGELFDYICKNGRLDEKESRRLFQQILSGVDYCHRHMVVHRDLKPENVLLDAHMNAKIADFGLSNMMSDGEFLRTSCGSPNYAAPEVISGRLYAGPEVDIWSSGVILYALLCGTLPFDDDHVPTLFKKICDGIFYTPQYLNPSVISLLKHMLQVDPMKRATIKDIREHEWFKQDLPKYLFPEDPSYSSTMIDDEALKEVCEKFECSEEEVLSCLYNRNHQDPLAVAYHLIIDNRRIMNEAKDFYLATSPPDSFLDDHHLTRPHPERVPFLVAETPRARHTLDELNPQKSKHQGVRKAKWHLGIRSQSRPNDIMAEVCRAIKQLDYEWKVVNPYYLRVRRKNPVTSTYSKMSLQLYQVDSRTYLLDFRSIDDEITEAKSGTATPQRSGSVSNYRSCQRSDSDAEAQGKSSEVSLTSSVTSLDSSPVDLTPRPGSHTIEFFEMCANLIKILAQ
Sequence of AMP-activated protein kinase (AMPK) alpha-1/beta-1/gamma-1 (Homo sapiens) (Q9Y478 2-270 partner limits assumed): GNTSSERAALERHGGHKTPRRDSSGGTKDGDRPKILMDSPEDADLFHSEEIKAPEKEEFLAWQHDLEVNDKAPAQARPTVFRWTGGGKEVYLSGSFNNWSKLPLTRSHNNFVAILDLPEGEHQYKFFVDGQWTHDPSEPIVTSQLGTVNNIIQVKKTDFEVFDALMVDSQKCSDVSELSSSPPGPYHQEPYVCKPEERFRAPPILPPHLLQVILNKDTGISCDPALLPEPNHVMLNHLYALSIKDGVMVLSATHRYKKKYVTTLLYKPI
Sequence of Glycogen synthase kinase-3 alpha (Homo sapiens) (P49840 2-483 limits assumed): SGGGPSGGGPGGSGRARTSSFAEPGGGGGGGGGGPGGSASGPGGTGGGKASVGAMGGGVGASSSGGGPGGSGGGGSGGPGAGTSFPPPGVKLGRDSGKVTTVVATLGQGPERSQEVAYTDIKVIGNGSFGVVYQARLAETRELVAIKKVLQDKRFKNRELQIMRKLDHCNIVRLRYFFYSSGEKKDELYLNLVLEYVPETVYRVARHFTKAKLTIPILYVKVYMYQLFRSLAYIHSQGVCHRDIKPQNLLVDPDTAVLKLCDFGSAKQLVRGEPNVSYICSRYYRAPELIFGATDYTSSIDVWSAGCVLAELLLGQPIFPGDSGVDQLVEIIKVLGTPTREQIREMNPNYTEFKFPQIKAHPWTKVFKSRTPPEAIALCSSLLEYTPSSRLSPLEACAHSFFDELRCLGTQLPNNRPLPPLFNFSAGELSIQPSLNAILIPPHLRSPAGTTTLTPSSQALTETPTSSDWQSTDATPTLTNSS

The pIC50 is −log10 of the IC50, conventionally taken in molar units. Consider `Cc1ccc(NC(=O)c2c(N=Cc3cccs3)c(C#N)c3n2CCC3)cc1`, for which the pIC50 is 5.27 with MCF7 [1], 4.94 with A549 [2], 4.86 in the test with Hep 3B2 and 4.98 in [3].

Regarding `N#Cc1c(N=Cc2ccc3ccccc3c2)c(C(=O)Nc2ccc(Cl)cc2)n2c1CCC2`, the pIC50 is 5.01 with MCF7 [1], 4.95 in the test on A549 [2], 4.90 in the test with Hep 3B2 and 4.97 in [3].

As a reminder, the inhibition is the relative decrease from the control value, in per cent. Regarding `Cc1ccc(NC(=O)c2ccc(CN3CCN(C)CC3)cc2)cc1Nc1nccc(-c2cccnc2)n1`, the inhibition was -14% in test [4]; -18% in test [5]; -5% in test [6]; 3% in [7]; 0% in test [8]; 10% in test [9]. For the same compound, the inhibition in test [10] is -22%; in test [11], 10%; in test [12], -2%; in test [13], 1%; in test [14] it was -49%; in [15] it was -34%. For the same compound, the inhibition is -4% in test [16] and -3% in test [17].

In the case of `N#Cc1c(N=Cc2cccnc2)c(C(=O)Nc2ccc(Cl)cc2)n2c1CCC2`, the pIC50 in the test on MCF7 [1] is 4.65; in the test on A549 [2] it was 4.64; with Hep 3B2 it was 4.51; in [3], 5.24.

Regarding `COc1cccc2c1C(=O)c1c(O)c3c(c(O)c1C2=O)C[C@@](O)(C(=O)CO)C[C@@H]3O[C@H]1C[C@H](N)[C@H](O)[C@H](C)O1` [DOXORUBICIN], the pIC50 in the test with MCF7 [1] is 5.64; in the test with Hep 3B2, 5.62.

Turning to `N#Cc1c(/N=C/c2ccc([N+](=O)[O-])cc2)c(C(=O)Nc2cc(Cl)cc(Cl)c2)n2c1CCC2`, the pIC50 was 5.07 in the test with PC-3; 5.10 in the test on MCF7 [18]; 5.10 with MCF7 [1]; 4.79 in the test on A549 [2]; 4.85 with Hep 3B2.

With `N#Cc1c(N=Cc2cccnc2)c(C(=O)Nc2ccccc2)n2c1CCC2`, the negative-log IC50 (pIC50) in the test on MCF7 [1] is 4.93; with A549 [2] it was 4.76; in the test with Hep 3B2, 4.59; in test [3] it was 4.95.

For the compound `N#Cc1c(N=Cc2ccco2)c(C(=O)Nc2ccccc2)n2c1CCC2`, the pIC50 was 5.08 in the test on MCF7 [1], 5.01 in the test on A549 [2], 4.89 in the test with Hep 3B2 and 5.18 in [3].

On to `Cc1ccc(NC(=O)c2c(N=Cc3ccco3)c(C#N)c3n2CCC3)cc1`, for which the negative-log IC50 (pIC50) with MCF7 [1] is 4.79; in the test with A549 [2], 4.53; in the test on Hep 3B2 it was 4.61; in test [3] it was 5.03.

With `N#Cc1c(N=Cc2ccc3ccccc3c2)c(C(=O)Nc2ccccc2)n2c1CCC2`, the pIC50 with MCF7 [1] was 5.24; in the test on A549 [2] it was 5.15; in the test with Hep 3B2, 4.99; in [3], 5.10. In the test with A549 [19], the result was Active.

For `Cc1ccc(NC(=O)c2c(N=Cc3cccnc3)c(C#N)c3n2CCC3)cc1`, the pIC50 was 4.74 in the test with MCF7 [1], 4.69 with A549 [2], 4.46 with Hep 3B2 and 5.02 in test [3].

Regarding `N#Cc1c(N=Cc2cccs2)c(C(=O)Nc2ccccc2)n2c1CCC2`, the pIC50 in the test with MCF7 [1] is 5.16; in the test with A549 [2] it was 4.90; in the test with Hep 3B2, 4.73; in [3] it was 5.30.

Take `N#Cc1c(N=Cc2cccs2)c(C(=O)Nc2ccc(Cl)cc2)n2c1CCC2`: the negative-log IC50 (pIC50) was 5.33 in the test on MCF7 [1], 4.64 in the test with A549 [2], 4.93 in the test on Hep 3B2 and 5.11 in test [3].

On to `N#Cc1c(N=Cc2ccco2)c(C(=O)Nc2ccc(Cl)cc2)n2c1CCC2`, for which the pIC50 with MCF7 [1] is 4.80; in the test on A549 [2] it was 4.55; in the test with Hep 3B2, 4.56; in test [3], 5.08.
